What was measured:
T47D = assay: Cytotoxicity against human T47D cells assessed as cell growth at 10^-5 M after 48 hrs by SRB assay; assay type: functional; settings: read-out: Activity
Summary of the method: (§1)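 NCI-60 one-dose screen across nine tumour subpanels. Each agent added once at 10^-5 M, cultures incubated 48 h. Endpoint is sulforhodamine B protein staining read spectrophotometrically. Output is percent growth of treated cells relative to untreated controls.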

Hs-578T = assay: Cytotoxicity against human Hs578T cells assessed as cell growth at 10^-5 M after 48 hrs by SRB assay; assay type: functional; settings: read-out: Activity
Summary of the method: (§2)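 NCI 60-cell-line primary one-dose screen across nine tumour subpanels. Compound added at a single concentration of 10^-5 M and cultures incubated 48 h. Endpoint was sulforhodamine B protein staining read spectrophotometrically, with growth expressed as percent of untreated control cells.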

PC-3 = assay: Cytotoxicity against human PC3 cells assessed as cell growth at 10^-5 M after 48 hrs by SRB assay; assay type: functional; settings: PC-3, 48 h, read-out: Activity; summary of the method: as §2
RXF 393 = assay: Cytotoxicity against human RXF393 cells assessed as cell growth at 10^-5 M after 48 hrs by SRB assay; assay type: functional; settings: RXF 393, 48 h, read-out: Activity; summary of the method: as §2
A498 = assay: Cytotoxicity against human A498 cells assessed as cell growth at 10^-5 M after 48 hrs by SRB assay; assay type: functional; settings: A498, 48 h, read-out: Activity; summary of the method: as §2
OVCAR-5 = assay: Cytotoxicity against human OVCAR5 cells assessed as cell growth at 10^-5 M after 48 hrs by SRB assay; assay type: functional; settings: OVCAR-5, 48 h, read-out: Activity; summary of the method: as §2
OVCAR-3 = assay: Cytotoxicity against human OVCAR3 cells assessed as cell growth at 10^-5 M after 48 hrs by SRB assay; assay type: functional; settings: OVCAR-3, 48 h, read-out: Activity; summary of the method: as §2
UACC-257 = assay: Cytotoxicity against human UACC257 cells assessed as cell growth at 10^-5 M after 48 hrs by SRB assay; assay type: functional; settings: UACC-257, 48 h, read-out: Activity; summary of the method: as §1
SK-MEL-5 = assay: Cytotoxicity against human SK-MEL-5 cells assessed as cell growth at 10^-5 M after 48 hrs by SRB assay; assay type: functional; settings: SK-MEL-5, 48 h, read-out: Activity; summary of the method: as §1
SK-MEL-2 = assay: Cytotoxicity against human SK-MEL-2 cells assessed as cell growth at 10^-5 M after 48 hrs by SRB assay; assay type: functional; settings: SK-MEL-2, 48 h, read-out: Activity; summary of the method: as §2
MDA-MB-435 = assay: Cytotoxicity against human MDA-MB-435 cells assessed as cell growth at 10^-5 M after 48 hrs by SRB assay; assay type: functional; settings: MDA-MB-435, 48 h, read-out: Activity; summary of the method: as §2
LOX IMVI = assay: Cytotoxicity against human LOXIMVI cells assessed as cell growth at 10^-5 M after 48 hrs by SRB assay; assay type: functional; settings: read-out: Activity; summary of the method: as §2
SF-539 = assay: Cytotoxicity against human SF539 cells assessed as cell growth at 10^-5 M after 48 hrs by SRB assay; assay type: functional; settings: SF-539, 48 h, read-out: Activity; summary of the method: as §2
SW-620 = assay: Cytotoxicity against human SW620 cells assessed as cell growth at 10^-5 M after 48 hrs by SRB assay; assay type: functional; settings: SW-620, 48 h, read-out: Activity; summary of the method: as §1
KM12 = assay: Cytotoxicity against human KM12 cells assessed as cell growth at 10^-5 M after 48 hrs by SRB assay; assay type: functional; settings: KM12, 48 h, read-out: Activity; summary of the method: as §2
HCT-15 = assay: Cytotoxicity against human HCT15 cells assessed as cell growth at 10^-5 M after 48 hrs by SRB assay; assay type: functional; settings: HCT-15, 48 h, read-out: Activity; summary of the method: as §2
HCT-116 = assay: Cytotoxicity against human HCT116 cells assessed as cell growth at 10^-5 M after 48 hrs by SRB assay; assay type: functional; settings: HCT-116, 48 h, read-out: Activity; summary of the method: as §2
COLO 205 = assay: Cytotoxicity against human COLO205 cells assessed as cell growth at 10^-5 M after 48 hrs by SRB assay; assay type: functional; settings: COLO 205, 48 h, read-out: Activity; summary of the method: as §2
NCI-H23 = assay: Cytotoxicity against human NCI-H23 cells assessed as cell growth at 10^-5 M after 48 hrs by SRB assay; assay type: functional; settings: NCI-H23, 48 h, read-out: Activity; summary of the method: as §2
NCI-H226 = assay: Cytotoxicity against human NCI-H226 cells assessed as cell growth at 10^-5 M after 48 hrs by SRB assay; assay type: functional; settings: NCI-H226, 48 h, read-out: Activity; summary of the method: as §2
A549 = assay: Cytotoxicity against human A549 cells assessed as cell growth at 10^-5 M after 48 hrs by SRB assay; assay type: functional; settings: A549, 48 h, read-out: Activity; summary of the method: as §2
Rattus norvegicus [1] = assay: Gastrointestinal toxicity in albino rat assessed as ulcer index at 0.28 mmol/kg, po (reference value: 0.60 +/- 0.05); assay type: organism-based; settings: in vivo
Rattus norvegicus [2] = assay: Antiinflammatory activity in albino rat assessed as inhibition of carrageenan-induced paw edema at 0.28 mmol/kg, po after 5 hrs relative to control; assay type: functional
Summary of the method: (§3)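 Adult male albino rats (120–140 g), four per group, fasted 24 h with water allowed. Test agent suspended in 0.5% w/v aqueous CMC and given orally at 0.28 mmol/kg; controls received CMC alone. After 30 min, 0.1 mL fresh 1% carrageenan in saline was injected subplantar into the right hind paw and saline into the left. Paw thickness was measured by Vernier caliper; % inhibition = [(VR−VL)control − (VR−VL)treated]/(VR−VL)control ×100. Mean ± SEM, one-way ANOVA.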

Rattus norvegicus [3] = assay: Antiinflammatory activity in albino rat assessed as inhibition of carrageenan-induced paw edema at 0.28 mmol/kg, po after 4 hrs relative to control; assay type: functional; summary of the method: as §3
Rattus norvegicus [4] = assay: Antiinflammatory activity in albino rat assessed as inhibition of carrageenan-induced paw edema at 0.28 mmol/kg, po after 1 hr relative to control; assay type: functional; summary of the method: as §3
[5] = Induction of nitric oxide release in phosphate buffer at pH 7.4 at 0.1 mM after 4 hrs by Griess method in presence of 0.5 mM of N-acetylcysteine; assay type: physicochemical; settings: pH 7.4, 4 h, 100 µM
Summary of the method: (§4)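 Compound in DMF diluted to final 10^-4 M in 1:1 50 mM phosphate buffer pH 7.4/MeOH with 5×10^-4 M N-acetylcysteine, 37 °C. Aliquot mixed with Griess reagent, 10 min at room temperature, A546 read. Nitrite quantified against sodium nitrite standards (10–80 nmol/mL); NO expressed as mol/mol. n = 4 reaction mixtures per compound.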

[6] = Induction of nitric oxide release in phosphate buffer at pH 7.4 at 0.1 mM after 2 hrs by Griess method in presence of 0.5 mM of N-acetylcysteine; assay type: physicochemical; settings: pH 7.4, 2 h, 100 µM; summary of the method: as §4
[7] = Induction of nitric oxide release in phosphate buffer at pH 7.4 at 0.1 mM after 3 hrs by Griess method in presence of 0.5 mM of N-acetylcysteine; assay type: physicochemical; settings: pH 7.4, 3 h, 100 µM; summary of the method: as §4
[8] = Induction of nitric oxide release in phosphate buffer at pH 7.4 at 0.1 mM after 1 hr by Griess method in presence of 0.5 mM of N-acetylcysteine; assay type: physicochemical; settings: pH 7.4, 1 h, 100 µM; summary of the method: as §4
HOP-92 = assay: Cytotoxicity against human HOP92 cells assessed as cell growth at 10^-5 M after 48 hrs by SRB assay; assay type: functional; settings: HOP-92, 48 h, read-out: Activity; summary of the method: as §2

Compound	growth at 10 µM (T47D)	growth at 10 µM (Hs-578T)	growth at 10 µM (PC-3)	growth at 10 µM (RXF 393)	growth at 10 µM (A498)	growth at 10 µM (OVCAR-5)	growth at 10 µM (OVCAR-3)	growth at 10 µM (UACC-257)	growth at 10 µM (SK-MEL-5)	growth at 10 µM (SK-MEL-2)	growth at 10 µM (MDA-MB-435)	growth at 10 µM (LOX IMVI)	growth at 10 µM (SF-539)	growth at 10 µM (SW-620)	growth at 10 µM (KM12)	growth at 10 µM (HCT-15)	growth at 10 µM (HCT-116)	growth at 10 µM (COLO 205)	growth at 10 µM (NCI-H23)	growth at 10 µM (NCI-H226)	also measured
O/N=C(/CSc1nnc(-c2ccccc2)n1-c1ccccc1)c1ccccc1	98%	82.9%	82.8%	108%	49.5%	125%	92.3%	87.6%	89.2%	101%	97.5%	104%	120%	98.8%	97.5%	101%	92.3%	107%	103%	95.6%	growth at 10 µM (A549): 88.6%; UI (Rattus norvegicus [1]): 2.53; inhibition in vivo at 280 µmol/kg (Rattus norvegicus [2]): 75%; inhibition in vivo at 280 µmol/kg (Rattus norvegicus [3]): 79%; inhibition in vivo at 280 µmol/kg (Rattus norvegicus [4]): 60%; Activity [5]: 0.13 mol/mol; Activity [6]: 0.1 mol/mol; Activity [7]: 0.12 mol/mol; Activity [8]: 0.06 mol/mol
COc1ccc(-c2nnc(SC/C(=N/O)c3ccccc3)n2-c2ccccc2)cc1	86%	107%	86.4%	108%	73.8%	109%	111%	98%	93.9%	106%	102%	101%	107%	114%	112%	95.1%	93.2%	116%	106%	103%	growth at 10 µM (HOP-92): 101%; growth at 10 µM (A549): 85%; UI (Rattus norvegicus [1]): 7.57; inhibition in vivo at 280 µmol/kg (Rattus norvegicus [2]): 73%; inhibition in vivo at 280 µmol/kg (Rattus norvegicus [3]): 80%; inhibition in vivo at 280 µmol/kg (Rattus norvegicus [4]): 58%; Activity [5]: 0.15 mol/mol; Activity [6]: 0.08 mol/mol; Activity [7]: 0.09 mol/mol; Activity [8]: 0.08 mol/mol
COc1ccc(-c2nnc(SC/C(=N/O)c3ccccc3)n2-c2ccccc2)cc1OC	90.1%	105%	91.6%	102%	94.2%	100%	106%	101%	85.8%	116%	109%	90.3%	103%	110%	99.8%	98.3%	92%	100%	98%	94.9%	growth at 10 µM (HOP-92): 86.5%; growth at 10 µM (A549): 90.1%; UI (Rattus norvegicus [1]): 5.71; inhibition in vivo at 280 µmol/kg (Rattus norvegicus [2]): 78%; inhibition in vivo at 280 µmol/kg (Rattus norvegicus [3]): 81%; inhibition in vivo at 280 µmol/kg (Rattus norvegicus [4]): 55%; Activity [5]: 0.19 mol/mol; Activity [6]: 0.17 mol/mol; Activity [7]: 0.18 mol/mol; Activity [8]: 0.15 mol/mol

Reference: ChEMBL document CHEMBL2390929, “New nitric oxide donating 1,2,4-triazole/oxime hybrids: synthesis, investigation of anti-inflammatory, ulceroginic liability and antiproliferative activities” (Bioorg Med Chem, 2013)
